Measurements taken from paper PMC4258449 (Nitric oxide : biology and chemistry / official journal of …, 2014).
Read-outs that look alike come from different tables or passages of the source.

Experiments:
[1] = type: physicochemical; conditions: for half-life: assay buffer: 50 µM DTPA in phosphate-buffered saline; for k (decomposition rate constant): pH 7.4, 37 °C, assay buffer
MCF-7 cells = test: Clonogenic cell viability assay; type: cell-based, human; conditions: MCF-7, 0.5–20 mM, 24 h treatment
Outline: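 MCF-7 cells in RPMI 1640 with 10% FBS and penicillin/streptomycin at 37 °C, 5% CO2, were seeded at 400,000 per 60-mm dish and grown 48 h. They were exposed in growth medium for 24 h, PBS-washed twice, trypsinized, counted and replated at 100, 1,000 or 10,000 per plate in triplicate. Colonies were crystal-violet stained after 10–12 d and counted. Experiments were repeated at least twice; mean ± SD.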

[2] = physiological conditions; cited from earlier work
[3] = test system: MDA-MB-231 and MCF-7 cells; conditions: cited from earlier work
MDA-MB-231 cells = test: MTT viability assay, 5 combined with tamoxifen; type: cell-based, human
[4] = test system: MDA-MB-231 breast cancer cells; test: Intracellular HNO/NO release with DAF-FM-2DA; type: cell-based, human; conditions: 10 µM donor, MDA-MB-231 cells loaded with 10 µM DAF-FM-2DA, 37 °C
Outline: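 They then received 10 µM donor, given as ionic diazeniumdiolates in 10 mM NaOH or the ester-protected form in ethanol (<0.1%). The rise in fluorescence (ex 485/em 535 nm) was followed over time at 37 °C. n = 2, six replicates per plate; mean ± SD.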

[5] = test system: MCF-7 or MDA-MB-231 cells; test: MTT viability assay; type: cell-based, human; conditions: read-out: IC50 (cytotoxicity), 48 h, 10–100 µM
Outline: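 Breast cancer cells were seeded at 8,000–10,000 per well and grown overnight. They were treated 48 h with test compound (10–100 µM) or ethanol vehicle (<0.1% v/v). MTT (5 mg/mL solution) was added for 1 h at 37 °C, medium was removed, formazan was dissolved in DMSO, and absorbance was read at 550 nm. Growth inhibition was expressed as % of matching control; n ≥ 3, mean ± SD.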

[6] = guinea pig, pH 7.4

[Na+].[O-]N=[N+]([O-])NC1CCCCCCC1 [Compound 4, Sodium 1-(N-cyclooctylamino)diazen-1-ium-1,2-diolate]
half-life ([1]; pH 7.4): 5.4 ± 0.07 min | k (decomposition rate constant) [1]: 2.1 ± 0.02 × 10^−3 s^−1

[Na+].[O-]N=[N+]([O-])NC1CCCC1 [Compound 1, Sodium 1-(N-cyclopentylamino)diazen-1-ium-1,2-diolate]
half-life ([1]; pH 7.4): 3.6 ± 0.08 min | k (decomposition rate constant) [1]: 3.2 ± 0.07 × 10^−3 s^−1 | cytotoxicity (clonogenic assay) (MCF-7 cells): lowest cytotoxicity

[Na+].[Na+].[O-][N+]([O-])=NO [Angeli’s salt, sodium trioxodinitrate]
half-life [2]: ~ 2 min | concentration range inhibiting proliferation [3]: millimolar range

CC/C(=C(\c1ccccc1)c1ccc(OCCN(C)C)cc1)c1ccccc1 [tamoxifen, Tamoxifen, reference compound]
viability at 10 µM (MDA-MB-231 cells; Homo sapiens, MDA-MB-231, 48 h): 76 ± 13%

[Na+].[O-]N=[N+]([O-])NC1CCCCCC1 [Compound 3, Sodium 1-(N-cycloheptylamino)diazen-1-ium-1,2-diolate]
half-life ([1]; pH 7.4): 5.9 ± 0.04 min

CC(=O)OCON=[N+]([O-])NC1CCCC1 [Compound 5, O^2-(Acetoxymethyl) 1-(cyclopentylamino)diazen-1-ium-1,2-diolate]
decomposition rate constant at pH 9 ([1]; absence of serum, pH 9): 5.0 × 10^−3 s^−1 | half-life of decomposition ([1]; pH 7.4): 21 min | DAF-FM fluorescence signal relative to the four ionic compounds [4]: ~ 3 fold | IC50 [5]: ~100 µM | viability (MDA-MB-231 cells; 5 at 75 µM, 48 h, MB-231 cells): 75 ± 6% | half-life of decomposition in the presence of serum esterases [6]: 5.8 min

[Na+].[O-]N=[N+]([O-])NC1CCCCC1 [Compound 2, Sodium 1-(N-cyclohexylamino)diazen-1-ium-1,2-diolate]
half-life ([1]; pH 7.4): 6.1 ± 0.02 min

CC(C)N[N+]([O-])=N[O-].[Na+] [IPA/NO, sodium 1-(N-isopropylamino)diazen-1-ium-1,2-diolate]
half-life [2]: 6.7 min
